Results from ChEMBL document CHEMBL4118271, “Synthesis and antitumor activity of novel 6,7,8-trimethoxy N-aryl-substituted-4-aminoquinazoline derivatives” (Bioorg Med Chem Lett, 2018).
The source made the active and inactive calls. The calls are words filed in the database; no cut-off is given here.

How the values were obtained:
SGC-7901 [1] = experiment: Anticancer activity against human SGC7901 cells after 72 hrs by MTT assay; format: functional, cell-based; conditions: SGC-7901, 72 h
SGC-7901 [2] = experiment: Anticancer activity against human SGC7901 cells at 1 to 10 uM after 72 hrs by MTT assay; format: functional, cell-based
Summary of the method: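 Growth inhibition of SGC7901 gastric cancer cells tested at single concentrations of 10 and 1 μM for 72 h, read out by MTT assay. Epirubicin served as the positive control at the same concentrations.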

SGC-7901 [3] = experiment: Induction of morphological changes in human SGC7901 cells at 1 uM after 24 hrs by inverted microscopic analysis; format: functional, cell-based
Summary of the method: (§1)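 SGC7901 cells were seeded and allowed 24 h to settle, then exposed to 0.1% (v/v) DMSO vehicle, to test agent at 1 or 10 μM, or to epirubicin at 1 or 10 μM. Exposure lasted 24, 48 and 72 h. Morphology (shrinkage, size, apoptotic bodies, breakdown) was then observed microscopically.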

SGC-7901 [4] = experiment: Induction of morphological changes in human SGC7901 cells assessed as induction of cell shrinking at 10 uM after 48 to 72 hrs by inverted microscopic analysis; format: functional, cell-based; summary of the method: as §1
SGC-7901 [5] = experiment: Antiproliferative activity against human SGC7901 cells assessed as formation of apoptotic bodies at 10 uM after 48 to 72 hrs by inverted microscopic analysis; format: functional, cell-based; summary of the method: as §1
[6] = target: Mitogen-activated protein kinase; ERK1/ERK2 (Homo sapiens) (UniProt P27361+P28482); experiment: Inhibition of EGF-induced ERK1/2 phosphorylation in human SGC7901 cells incubated for 30 mins post 10 min EGF stimulation by Western blot analysis; format: cell-based
Summary of the method: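 SGC7901 cells were grown in RPMI 1640 with 10% serum to 80% confluency and stimulated with 40 ng/ml EGF for 10 min. They were then treated for 30 min with 0.1% (v/v) DMSO or test agent at 1, 10, 20 or 40 μM. Lysates were run on SDS-PAGE and blotted for phospho-ERK1/2, with actin as loading control, ECL detection and densitometry. Three independent experiments were run.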

SGC-7901 [7] = experiment: Induction of morphological changes in human SGC7901 cells assessed as reduction in cell size at 10 uM after 48 to 72 hrs by inverted microscopic analysis; format: functional, cell-based; summary of the method: as §1
SGC-7901 [8] = experiment: Induction of morphological changes in human SGC7901 cells assessed as induction of cell break at 1 and 10 uM after 24 to 72 hrs by inverted microscopic analysis; format: functional, cell-based; summary of the method: as §1

Mitogen-activated protein kinase; ERK1/ERK2 (Homo sapiens), sequence (P27361 whole entry, looked up): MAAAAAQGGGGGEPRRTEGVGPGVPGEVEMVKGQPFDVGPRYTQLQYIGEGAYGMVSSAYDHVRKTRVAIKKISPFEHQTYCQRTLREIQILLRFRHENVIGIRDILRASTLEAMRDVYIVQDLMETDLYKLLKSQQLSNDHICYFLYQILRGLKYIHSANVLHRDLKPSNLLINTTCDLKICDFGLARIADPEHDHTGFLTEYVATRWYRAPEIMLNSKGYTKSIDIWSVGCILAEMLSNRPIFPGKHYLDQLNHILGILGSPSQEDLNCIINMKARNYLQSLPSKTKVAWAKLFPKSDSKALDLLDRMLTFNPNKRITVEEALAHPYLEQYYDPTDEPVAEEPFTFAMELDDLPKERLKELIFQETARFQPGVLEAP
Mitogen-activated protein kinase; ERK1/ERK2 (Homo sapiens), sequence (P28482 whole entry, looked up): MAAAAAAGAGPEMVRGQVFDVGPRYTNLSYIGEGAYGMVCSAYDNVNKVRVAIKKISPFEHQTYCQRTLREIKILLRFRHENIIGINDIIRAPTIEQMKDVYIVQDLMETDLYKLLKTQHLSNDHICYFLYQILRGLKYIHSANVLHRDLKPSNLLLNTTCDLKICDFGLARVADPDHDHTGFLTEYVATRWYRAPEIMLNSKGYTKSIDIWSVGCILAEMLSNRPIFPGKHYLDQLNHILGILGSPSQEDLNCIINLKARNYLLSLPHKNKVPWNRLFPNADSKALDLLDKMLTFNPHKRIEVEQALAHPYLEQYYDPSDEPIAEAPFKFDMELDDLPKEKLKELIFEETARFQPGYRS

COc1cc2c(Nc3cccc(C(F)(F)F)c3)ncnc2c(OC)c1OC
IC50 (SGC-7901 [1]): > 30 µM

COc1cc2c(Nc3ccc(Br)c(Cl)c3F)ncnc2c(OC)c1OC
IC50 (SGC-7901 [1]): 15 µM

COc1cc2c(Nc3ccc(C(F)(F)F)cc3)ncnc2c(OC)c1OC
IC50 (SGC-7901 [1]): > 30 µM

COc1cc2c(Nc3cccc(Cl)c3F)ncnc2c(OC)c1OC
IC50 (SGC-7901 [1]): > 30 µM

COc1cc2c(Nc3cc(C(F)(F)F)ccc3F)ncnc2c(OC)c1OC
IC50 (SGC-7901 [1]): 10.3 µM

COc1cc2c(Nc3ccc(F)c(Cl)c3F)ncnc2c(OC)c1OC
IC50 (SGC-7901 [1]): > 30 µM

COc1cc2c(Nc3cccc(F)c3F)ncnc2c(OC)c1OC
IC50 (SGC-7901 [1]): > 30 µM

COc1cc2c(Nc3ccc(B(O)O)cc3)ncnc2c(OC)c1OC
IC50 (SGC-7901 [1]): 0.434 µM
Activity (SGC-7901 [2]): Active
Activity (SGC-7901 [3]): inactive
Activity (SGC-7901 [4]): Active
Activity (SGC-7901 [5]): Active
inhibition [6]: Dose-dependent effect
Activity (SGC-7901 [7]): Active

COc1cc2c(Nc3ccc(Br)c(F)c3)ncnc2c(OC)c1OC
IC50 (SGC-7901 [1]): > 30 µM

COc1cccc2c1C(=O)c1c(O)c3c(c(O)c1C2=O)C[C@@](O)(C(=O)CO)C[C@@H]3O[C@H]1C[C@H](N)[C@@H](O)[C@H](C)O1 [EPIRUBICIN]
IC50 (SGC-7901 [1]): 5.16 µM
Activity (SGC-7901 [8]): Active

COc1cc2c(Nc3cccc(Br)c3F)ncnc2c(OC)c1OC
IC50 (SGC-7901 [1]): > 30 µM

COc1cc2c(Nc3cccc(I)c3)ncnc2c(OC)c1OC
IC50 (SGC-7901 [1]): 8.64 µM

COc1cc2c(Nc3ccc(F)c(Cl)c3)ncnc2c(OC)c1OC
IC50 (SGC-7901 [1]): 5.42 µM

C#Cc1cccc(Nc2ncnc3c(OC)c(OC)c(OC)cc23)c1
IC50 (SGC-7901 [1]): 5.82 µM

COc1cc2c(Nc3cc(Br)ccc3F)ncnc2c(OC)c1OC
IC50 (SGC-7901 [1]): 18.4 µM
